Measurements: ChEMBL document CHEMBL1770118, “A new class of β-carboline alkaloid-peptide conjugates with therapeutic efficacy in acute limb ischemia/reperfusion injury” (Eur J Med Chem, 2011)
The source made the active and inactive calls. The rule behind the calls is not given here. *1 amine or outer side, *2 acyl side, *3 side chain or, on linkers, in order; H or OH if unused. Where a SMILES comes first, the peptide text is derived from it. [ ]: non-standard residue; d: D form. X2 = COc1cc([C@@H]2c3[nH]c4ccccc4c3C[C@@H](C(=O)[*:2])N2[*:1])ccc1O; X3 = COc1ccc([C@@H]2c3[nH]c4ccccc4c3C[C@@H](C(=O)[*:2])N2[*:1])cc1; X1 = O=C([C@@H]1Cc2c([nH]c3ccccc23)[C@@H](c2ccccc2O)N1[*:1])[*:2]

Tests used:
Rattus norvegicus = experiment: Antithrombotic activity in Wistar rat assessed as reduction of dry thrombus weight at 10 umol/kg; assay type: functional, organism-based
PC-12 [1] = experiment: Antioxidant activity in rat PC12 cells assessed as protection against nitric oxide-induced reduction of cell viability pretreated 1 he before nitric oxide challenge incubated for 1 hr followed by washout measured after 14 hrs by MTT assay; assay type: functional, cell-based
Summary of the method: (§1)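 PC12 cells were grown in DMEM with 10% heat-inactivated horse serum and 5% FBS, then seeded at 20,000/well on poly-lysine. After 24 h, cells were pretreated with compound at five concentrations for 1 h. Damage was 1 h with: NO, 2 mM sodium nitroprusside; H₂O₂, 1 mM; ·OH, H₂O₂/Fe(II). Medium was replaced, and MTT survival was read after 14 h. EC50 was derived.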

PC-12 [2] = experiment: Antioxidant activity in rat PC12 cells assessed as protection against hydroxyl radical-induced reduction of cell viability pretreated 1 he before […] incubated for 1 hr followed by washout measured after 14 hrs by MTT assay; assay type: functional, cell-based; summary of the method: as §1
PC-12 [3] = experiment: Antioxidant activity in rat PC12 cells assessed as protection against hydrogen peroxide-induced reduction of cell viability pretreated 1 he before […] incubated for 1 hr followed by washout measured after 14 hrs by MTT assay; assay type: functional, cell-based; summary of the method: as §1

Row | Structure (SMILES) | Activity (Rattus norvegicus) | EC50 (PC-12 [1]) [µM] | EC50 (PC-12 [2]) [µM] | EC50 (PC-12 [3]) [µM]
1 | COc1ccc([C@H]2N[C@H](C(=O)N[C@@H](C)C(=O)N[C@@H](CCCNC(=N)N)C(=O)N3CCC[C@H]3C(=O)N[C@@H](C)C(=O)N[C@@H](CCCCN)C(=O)O)Cc3c2[nH]c2ccccc32)cc1 (H-[X3]ARPAK-OH) | Active | – | – | –
2 | COc1cc([C@H]2N[C@H](C(=O)N[C@@H](C)C(=O)N[C@@H](CCCNC(=N)N)C(=O)N3CCC[C@H]3C(=O)N[C@@H](C)C(=O)N[C@@H](CCCCN)C(=O)O)Cc3c2[nH]c2ccccc32)ccc1O (H-[X2]ARPAK-OH) | Active | – | – | –
3 | COc1ccc([C@H]2N[C@H](C(=O)NCC(=O)N[C@@H](CCCNC(=N)N)C(=O)N3CCC[C@H]3C(=O)N[C@@H](C)C(=O)N[C@@H](CCCCN)C(=O)O)Cc3c2[nH]c2ccccc32)cc1 (H-[X3]GRPAK-OH) | Active | – | – | –
4 | C[C@H](NC(=O)[C@@H]1CCCN1C(=O)[C@H](CCCN=C(N)N)NC(=O)CN)C(=O)N[C@@H](CCCCN)C(=O)O (H-GRPAK-OH) | Active | – | – | –
5 | C[C@H](N)C(=O)N[C@@H](CCCN=C(N)N)C(=O)N1CCC[C@H]1C(=O)N[C@@H](C)C(=O)N[C@@H](CCCCN)C(=O)O (H-ARPAK-OH) | Active | – | – | –
6 | COc1ccc([C@H]2N[C@H](C(=O)O)Cc3c2[nH]c2ccccc32)cc1 | – | 77 | 72 | 38
7 | C[C@H](NC(=O)[C@@H]1CCCN1C(=O)[C@H](CCCNC(=N)N)NC(=O)CNC(=O)[C@@H]1Cc2c([nH]c3ccccc23)[C@@H](c2ccccc2O)N1)C(=O)N[C@@H](CCCCN)C(=O)O (H-[X1]GRPAK-OH) | Active | – | – | –
8 | COc1cc([C@H]2N[C@H](C(=O)NCC(=O)N[C@@H](CCCNC(=N)N)C(=O)N3CCC[C@H]3C(=O)N[C@@H](C)C(=O)N[C@@H](CCCCN)C(=O)O)Cc3c2[nH]c2ccccc32)ccc1O (H-[X2]GRPAK-OH) | Active | – | – | –
9 | C[C@H](NC(=O)[C@@H]1Cc2c([nH]c3ccccc23)[C@@H](c2ccccc2O)N1)C(=O)N[C@@H](CCCNC(=N)N)C(=O)N1CCC[C@H]1C(=O)N[C@@H](C)C(=O)N[C@@H](CCCCN)C(=O)O (H-[X1]ARPAK-OH) | Active | – | – | –
10 | COc1cc([C@H]2N[C@H](C(=O)O)Cc3c2[nH]c2ccccc32)ccc1O | – | 77 | 72 | 38
11 | O=C(O)[C@@H]1Cc2c([nH]c3ccccc23)[C@@H](c2ccccc2O)N1 | – | 77 | 72 | 38
